Series [1] is described as follows: Induction of membrane hyperpolarization in HSMC at 1 mM measured every 2.5 mins for 40 mins by DiBac4(3) dye based spectrofluorometric method relative to NS1619. It is filed as functional, Homo sapiens. An outline of the steps: (§1)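 Human aortic smooth muscle cells were grown in Medium 231 with SMGS at 37 °C, 5% CO2, and seeded at 72×10^3/well on gelatin 24 h before use. Cells were loaded 1 h with DiBac4(3) 2.5 µM in HEPES buffer, pH 7.4, at room temperature. Fluorescence (ex 488/em 520 nm) was read every 2.5 min for 40 min. (Ft-F0)/F0 was calculated, and AUC expressed as % of the NS1619 10 µM response. Six experiments ×6 replicates.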

In series [2] the test system is HSMC. Kind of series: Induction of intracellular cGMP level in HSMC at 300 uM after 20 mins by ELISA. It is filed as functional, cell-based. The settings on record: Homo sapiens. (In general: ELISA stands for enzyme-linked immunosorbent assay.)
Series [3] in a line: Drug metabolism in HSMC assessed as H2S release at 1 mM by WSP1 dye based spectrofluorometric method. It is filed as ADME, cell-based. Conditions: human, 1000 µM, TDE = time-dependent effect. The gist of the method: (§2)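 Human aortic smooth muscle cells were seeded on gelatin-coated slides (30000/well). After 24 h they were loaded with WSP-1 (100 µM) for 30 min, and the supernatant was replaced by compound in HEPES standard buffer (pH 7.4). Fluorescence (λ 465-515 nm) was followed for 1 h and expressed as fluorescence index. Reference donor was used at 300 µM. Data are mean ± SE.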

A short description of series [4]: Drug metabolism in HSMC assessed as H2S release by measuring increase in fluorescence intensity at 1 mM after 1 hr by WSP1 dye based spectrofluorometric method relative to DADS. It is filed as ADME, cell-based. Conditions: human, 1000 µM. An outline of the steps:
as §2

Series [5] relates to Rattus norvegicus. Kind of series: Antihypertensive activity in Wistar rat model of L-NAME-induced hypertension assessed as decrease in basal systolic blood pressure at 133 umol/kg, ip measured at 5 mins interval for 30 mins relative to control. It is filed as functional. An outline of the steps: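 Male 12-week-old normotensive Wistar rats (250 g), anaesthetized with sodium thiopental 60 mg/Kg. Tails warmed under an IR lamp for 15 min, and systolic pressure read by tail-cuff. Baseline taken, then L-NAME 100 mg/Kg i.p. given and pressure monitored 20 min. Test agent given i.p. in DMSO vehicle (0.33 ml/Kg). Read-outs taken every 5 min over 30 min and averaged, as % of the L-NAME-raised Psys. 6 rats/group.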

Series [6] is described as follows: Induction of intracellular cGMP level in sodium nitroprusside pretreated HSMC at 300 uM after 20 mins by ELISA (reference value: 0.446 +/- 0.005 pmol/ml). It is filed as functional, Homo sapiens.
Series [7] concerns Thoracic aorta. Nature of the series: Vasorelaxing effect in endothelium-denuded Wistar rat thoracic aorta ring assessed as reduction in KCl-induced contractile tone. It is filed as functional, tissue-based.
Series [8] relates to Heart. Kind of series: Protection against angiotensin2-induced reduction in coronary flow in Langendorff perfused Wistar rat heart assessed as increase in coronary flow at 300 uM after 20 mins relative to control. It is filed as functional. The gist of the method:
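Langendorff-perfused hearts were equilibrated for 20 min. Coronary spasm was induced with angiotensin II 0.1 µM, kept in the perfusate throughout. Compound (300 µM) or vehicle was then added to the perfusate for 20 min. Coronary flow was expressed as % of the mean of three basal readings. Hearts from 6-9 animals/group; mean ± SE.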

The test system of series [9] is HSMC. Nature of the series: Induction of membrane hyperpolarization in HSMC measured every 2.5 mins for 40 mins by DiBac4(3) dye based spectrofluorometric method. The settings on record: Homo sapiens. It is filed as functional, cell-based. The gist of the method:
as §1

The test system of series [10] is Thoracic aorta. Kind of series: Vasorelaxing effect in endothelium-denuded Wistar rat thoracic aorta ring assessed as reduction in KCl-induced contractile tone at 1 mM relative to KCl. It is filed as functional.
The nature of series [11]: Cytotoxicity in HSMC assessed as cell damage at 300 uM by propidium iodide staining based fluorescence microscopic method. Conditions: human. The gist of the method:
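WSP-1-loaded human aortic smooth muscle cells were incubated with compound for 1 h. Cells were then washed, fixed in Bouin solution for 10 min, and washed twice. Nuclei were stained with propidium iodide, and slides were examined by fluorescence microscopy.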

Series [12] can be described thus: Drug metabolism in HSMC assessed as H2S release at 300 uM by WSP1/propidium iodide staining based fluorescence microscopic method. It is filed as ADME, cell-based. The settings on record: human. An outline of the steps: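 HASMCs on gelatine-coated culture slides were loaded with 100 µM WSP-1 for 30 min, then incubated with compound in HEPES-buffered saline for 1 h. Cells were washed, fixed in Bouin solution for 10 min, washed twice and counterstained with propidium iodide for nuclei. Green WSP-1 fluorescence was examined by fluorescence microscopy.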

Series [13] is described as follows: Drug metabolism in HSMC assessed as H2S release at 300 uM by WSP1 dye based spectrofluorometric method. It is filed as ADME, cell-based. Conditions: human. The gist of the method:
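HASMCs seeded at 30000/well on gelatine-coated culture slides; after 24 h, loaded with 100 µM WSP-1 for 30 min. Dye solution replaced by compound in HEPES-buffered saline, pH 7.4, without added thiols. H2S-evoked fluorescence (λ 465–515 nm) was read by spectrofluorometer over 1 h and expressed as fluorescence index.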

In series [14] the test system is HSMC. Nature of the series: Induction of membrane hyperpolarization in HSMC at 10 uM measured every 2.5 mins for 40 mins by DiBac4(3) dye based spectrofluorometric method. It is filed as functional, cell-based. Conditions: Homo sapiens. An outline of the steps: as §1

Structures are written as SMILES. Calls of active or inactive are those of the source. The calls are words filed in the database; no cut-off is given here.

Here are results for 12 compounds from ChEMBL document CHEMBL4028854, “Iminothioethers as Hydrogen Sulfide Donors: From the Gasotransmitter Release to the Vascular Effects” (J Med Chem, 2017).

For `N=C(Sc1ccccc1)c1cccs1`, the Activity in series [1] is 36%; in series [6] it was 0.667 pmol/mL; in [9] it was “Dose-dependent effect”; in series [11] it was “Toxic”. For the same compound, the outcome in series [2], in [5] and in series [8] was inactive. In series [3], the Drug metabolism entry is on record as “Tde”. In addition, the “fold change (FC)” value in [4] is 50. The IC50 (usually the concentration at which inhibition is half-maximal) in series [7] was 631 µM. Besides, in series [10], the Emax – broadly, the maximal effect, on the per cent scale that the assay sets – at 1000 µM turned out to be 99.7%.
On to `N=C(SCc1ccc2ccccc2c1)c1cccs1`, for which, in series [10], the Emax at 1000 µM turned out to be 20.4%.
Take `Oc1ccc(C(=S)NCc2ccccc2)cc1`: the IC50 in [7] is 347 µM. Moreover, in series [10], the Emax at 1000 µM was determined as 88.2%.
For the compound `COc1ccc(C(=N)SCc2ccccc2)cc1`, the Activity was 149% in [1]; 36% in [5]; 0.489 pmol/mL in series [6]; “<=165%” in [8]; “Dose-dependent effect” in series [9]. Further, the outcome in series [2] was inactive. The Drug metabolism result in series [12] was “Metabolite_Detected”; in [3], “Tde”. Further, in series [7], the IC50 was 257 µM. The maximal response (Emax) at 1000 µM in series [10] worked out at 89.9%.
Take `C=CCSSCC=C` [DIALLYLDISULFIDE]: the Drug metabolism result in series [12] and in series [13] was “Metabolite_Detected” in each case. Besides, the Activity in series [5] is on record as 39%. Besides, in series [10], the maximal effect (Emax) at 1000 µM is 41.7%.
Regarding `S=C(NCc1ccccc1)c1ccccc1`, in [7], the IC50 is 162 µM. The Emax at 1000 µM in series [10] stood at 92.7%.
`N=C(SCc1ccccc1)c1ccccc1`: in [7], the IC50 is 427 µM. The Emax at 1000 µM in series [10] turned out to be 86.5%.
For `N=C(SCc1ccccc1)c1cccs1` the same measures were 263 µM and 89.9%.
Regarding `S=C(NCc1ccccc1)c1cccs1`, the IC50 in series [7] was 240 µM. Further, the Emax at 1000 µM in series [10] was determined as 91.7%.
For `COc1ccc(C(=S)NCc2ccccc2)cc1` the same measures were 129 µM and 96.8%.
`O=c1[nH]c2cc(C(F)(F)F)ccc2n1-c1cc(C(F)(F)F)ccc1O`: in series [14], the result was Active.
Regarding `N=C(SCc1ccccc1)c1ccc(O)cc1`, the IC50 in series [7] was 490 µM. In addition, the maximal effect (Emax) at 1000 µM in series [10] was 82.1%.
